Data on seven compounds can be found in ChEMBL document CHEMBL1123563, “New antifilarial agents. 1. Epoxy sulfonamides and ethynesulfonamides” (J Med Chem, 1987).

In general, EC90 refers to the concentration at which the effect reaches the 90% level. Lower therefore signals an effect from little substance. Usually pEC50 stands for the negative decadic logarithm of the EC50, by convention in mol/L. High values mean a small EC50, low ones a large EC50.

For assay [1], the system named is molinema dessetae. In words: Antifilarial activity against Molinema dessetae in vivo against male adult worms at a dose of 0.2 mg/kg subcutaneously once a day for 5 days; Active. The class given is functional, organism-based. Set-up: dose 0.2 mg/kg.
Assay [2] relates to molinema dessetae. In words: Antifilarial activity against Molinema dessetae in vivo against female adult worms at a dose of 0.2 mg/kg subcutaneously once a day for 5 days; Active. It is filed as functional, organism-based. Set-up: dose 0.2 mg/kg.
Assay [3] relates to molinema dessetae. Briefly: Antifilarial activity against Molinema dessetae in vivo in Proechimys oris the natural host at a dose of 0.2 mg/kg subcutaneously once a day for 5 days. Value is expressed as number of infected P. oris. It is filed as functional, organism-based. Set-up: dose 0.2 mg/kg.
Assay [4] has as its system molinema dessetae.
Assay [5] is described as follows: Antifilarial activity against Molinema dessetae in vivo in Proechimys oris the natural host at a dose of 1000 mg/kg subcutaneously once a day for 5 days. Value is expressed as number of infected P. oris. It is filed as functional. The settings on record: route subcutaneous.
Assay [6] in a line: Effective concentration of compound necessary to kill 50% of infective larvae of Molinema dessetae after 7 days was determined in vitro. The class given is functional.
For assay [7], the system named is molinema dessetae. In words: Antifilarial activity against Molinema dessetae in vivo against male adult worms at a dose of 1000 mg/kg subcutaneously once a day for 5 days; Active. It is filed as functional, organism-based. Set-up: dose 1000 mg/kg.
The subject of assay [8] is molinema dessetae. In words: Antifilarial activity against Molinema dessetae in vivo against female adult worms at a dose of 1000 mg/kg subcutaneously once a day for 5 days; Active. Set-up: dose 1000 mg/kg. The class given is functional, organism-based.
The subject of assay [9] is molinema dessetae. Briefly: Effective concentration of compound necessary to kill 90% of infective larvae of Molinema dessetae after 7 days was determined in vitro; Value ranges from 100-500. It is filed as functional. The method, boiled down:
(§1)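 Infective larvae from the intermediate host were decontaminated and held 20 per 1.5 mL in a biphasic medium: L929 feeder layer with RPMI and fetal calf serum (90:10), plus penicillin and streptomycin. Compound solutions at several concentrations were made in DMSO, and 10 μL of each was added. After 7 days, survival was corrected by control, in duplicate runs. EC ranges are given in μM.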

The subject of assay [10] is molinema dessetae. In words: Antifilarial activity against Molinema dessetae in vivo against male adult worms at a dose of 200 mg/kg subcutaneously once a day for 5 days; Inactive. The class given is functional, organism-based. Set-up: dose 200 mg/kg. The method, boiled down:
(§2)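 Proechimys oris of both sexes were each infected with 200 infective larvae dissected from Aedes aegypti mosquitoes. Microfilaremia was checked, and the rodents were treated 150–180 days post-infection. Compound was given subcutaneously as a 1% carboxymethylcellulose suspension once daily for 5 consecutive days. Microfilaremia was followed for 6 weeks, then adult male and female worms were counted at autopsy. A compound was scored active if no males and ≤1.6 females were found (p = 0.12).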

Assay [11] has as its system molinema dessetae. In words: Antifilarial activity against Molinema dessetae in vivo against female adult worms at a dose of 200 mg/kg subcutaneously once a day for 5 days. Set-up: dose 200 mg/kg. It is filed as functional, organism-based. The method, boiled down: as §2
Assay [12] in a line: Antifilarial activity against Molinema dessetae in vivo in Proechimys oris the natural host at a dose of 200 mg/kg subcutaneously once a day for 5 days. Value is expressed as number of infected P. oris. It is filed as functional. The settings on record: route subcutaneous. The method, boiled down: as §2
The nature of assay [13]: Effective concentration of compound necessary to kill 50% of infective larvae of Molinema dessetae after 7 days was determined in vitro; Value ranges from 20-100. The class given is functional. A digest of the protocol:
as §1

Assay [14] can be described thus: Antifilarial activity against Molinema dessetae in vivo in Proechimys oris the natural host at a dose of 40 mg/kg subcutaneously once a day for 5 days. Value is expressed as number of infected P. oris. The class given is functional. The settings on record: route subcutaneous.
For assay [15], the system named is molinema dessetae. In words: Antifilarial activity against Molinema dessetae in vivo against male adult worms at a dose of 40 mg/kg subcutaneously once a day for 5 days; Active. The class given is functional, organism-based. Set-up: dose 40 mg/kg.
Assay [16] deals with molinema dessetae. Briefly: Antifilarial activity against Molinema dessetae in vivo against female adult worms at a dose of 40 mg/kg subcutaneously once a day for 5 days; Active. It is filed as functional, organism-based. Set-up: dose 40 mg/kg.
Assay [17] is described as follows: Effective concentration of compound necessary to kill 50% of infective larvae of Molinema dessetae after 7 days was determined in vitro; Value ranges from 100-500. It is filed as functional. A digest of the protocol: as §1
Assay [18] deals with molinema dessetae. In words: Antifilarial activity against Molinema dessetae in vivo against female adult worms at a dose of 100 mg/kg subcutaneously once a day for 5 days; Active. The class given is functional, organism-based. Set-up: dose 100 mg/kg. A digest of the protocol:
as §2

Assay [19] is described as follows: Antifilarial activity against Molinema dessetae in vivo in Proechimys oris the natural host at a dose of 100 mg/kg subcutaneously once a day for 5 days. Value is expressed as number of infected P. oris. The class given is functional. The settings on record: route subcutaneous. The method, boiled down:
as §2

Assay [20] relates to molinema dessetae. Briefly: Effective concentration of compound necessary to kill 90% of infective larvae of Molinema dessetae after 7 days was determined in vitro; Value ranges from 20-100. It is filed as functional. A digest of the protocol: as §1
Assay [21] has as its system molinema dessetae. In words: Antifilarial activity against Molinema dessetae in vivo against male adult worms at a dose of 100 mg/kg subcutaneously once a day for 5 days; Active. Set-up: dose 100 mg/kg. It is filed as functional, organism-based. The method, boiled down: as §2
Assay [22] concerns molinema dessetae. Briefly: Antifilarial activity against Molinema dessetae in vivo against male adult worms at a dose of 10 mg/kg subcutaneously once a day for 5 days; Active. It is filed as functional, organism-based. Set-up: dose 10 mg/kg. A digest of the protocol:
as §2

For assay [23], the system named is molinema dessetae. In words: Antifilarial activity against Molinema dessetae in vivo against female adult worms at a dose of 10 mg/kg subcutaneously once a day for 5 days; Active. The class given is functional, organism-based. Set-up: dose 10 mg/kg. A digest of the protocol:
as §2

Assay [24] is described as follows: Antifilarial activity against Molinema dessetae in vivo in Proechimys oris the natural host at a dose of 10 mg/kg subcutaneously once a day for 5 days. Value is expressed as number of infected P. oris. It is filed as functional. The settings on record: route subcutaneous. The method, boiled down:
as §2

Assay [25] deals with molinema dessetae. In words: Antifilarial activity against Molinema dessetae in vivo against male adult worms at a dose of 50 mg/kg subcutaneously once a day for 5 days; Inactive. The class given is functional, organism-based. Set-up: dose 50 mg/kg. A digest of the protocol: as §2
Assay [26] can be described thus: Antifilarial activity against Molinema dessetae in vivo in Proechimys oris the natural host at a dose of 50 mg/kg subcutaneously once a day for 5 days. Value is expressed as number of infected P. oris. The class given is functional. The settings on record: route subcutaneous. A digest of the protocol: as §2
Assay [27] concerns molinema dessetae. Briefly: Antifilarial activity against Molinema dessetae in vivo against male adult worms at a dose of 200 mg/kg subcutaneously once a day for 5 days; Active. The class given is functional, organism-based. Set-up: dose 200 mg/kg. The method, boiled down:
as §2

Assay [28] relates to molinema dessetae. In words: Antifilarial activity against Molinema dessetae in vivo against female adult worms at a dose of 200 mg/kg subcutaneously once a day for 5 days; Active. Set-up: dose 200 mg/kg. The class given is functional, organism-based. A digest of the protocol:
as §2

pEC50: −log10 of the molar value. The source made the active and inactive calls.

Turning to IVERMECTIN, the result in the assay with molinema dessetae [1] and in the assay on molinema dessetae [2] was Active. This compound came in with an Activity with molinema dessetae [3] of 2. The EC90 with molinema dessetae [4] is less than 20 µM.

Turning to `C[C@@H]1O[C@@H]1P(=O)([O-])[O-].[Na+].[Na+]` [PHOSPHOMYCIN DISODIUM], the Activity in assay [5] came to 2. This compound also showed a pEC50 in assay [6] of less than 3.30. The 90% effect concentration (EC90) in the assay with molinema dessetae [4] was more than 500 µM. The result in the assay on molinema dessetae [7] and with molinema dessetae [8] was Active.

The compound `CCCN1CCN(S(=O)(=O)C2OC2c2ccccc2)CC1` (stereo unspecified) showed an EC90 with molinema dessetae [9] of 500 µM. The result in the assay with molinema dessetae [10] and in the assay on molinema dessetae [11] was inactive. In addition, the Activity in assay [12] was 2. This compound also had a negative-log EC50 (pEC50) in [13] of 4.00.

Consider `Cc1ccc(C(=O)Nc2ccc(S(=O)(=O)O)c3cc(S(=O)(=O)O)cc(S(=O)(=O)O)c23)cc1NC(=O)c1cccc(NC(=O)Nc2cccc(C(=O)Nc3cc(C(=O)Nc4ccc(S(=O)(=O)O)c5cc(S(=O)(=O)O)cc(S(=O)(=O)O)c45)ccc3C)c2)c1` [SURAMIN], for which the 90% effect level in the assay with molinema dessetae [9] (EC90) was put at 500 µM. Also, the Activity in assay [14] was 2. The result in the assay with molinema dessetae [15] and in the assay on molinema dessetae [16] was Active. In assay [17], the pEC50 was 3.30.

Consider `O=S(=O)([C@@H]1O[C@H]1c1ccccc1)N1CCOCC1`, for which the outcome in the assay on molinema dessetae [18] and in the assay with molinema dessetae [21] was Active. In assay [19], the Activity is 3. The compound further registered an EC90 in the assay with molinema dessetae [20] of 100 µM. Besides, the pEC50 in assay [13] is 4.00.

For the compound `CN1CCN(S(=O)(=O)[C@@H]2O[C@H]2c2ccccc2)CC1`, the result with molinema dessetae [22] and with molinema dessetae [23] was Active. Besides, in the assay on molinema dessetae [20], the EC90 amounted to 100 µM. The compound also came in with an Activity in assay [24] of 4. In addition, in assay [13], the pEC50 is 4.00.

For `CN(C)S(=O)(=O)[C@@H]1O[C@H]1c1ccccc1`, in the assay on molinema dessetae [9], the EC90 worked out at 500 µM. In addition, the result in the assay with molinema dessetae [25] was inactive. Moreover, the Activity in assay [26] and in assay [12] was 2 throughout. Moreover, the outcome with molinema dessetae [27] and with molinema dessetae [28] was Active. In [13], this compound gave a pEC50 of 4.00.
